From PubChem
An excerpt weighted towards active compounds, which were near 5.1% of everything screened.
STAT3 act-1: IL-6 driven STAT3 reporter potentiators, primary screen, U3A cells, luciferase, luminescence, MLSCN library; IL-6 STAT3-luciferase reporter; 100% = signal with IL-6 EC80 alone; activation (% of control), % at 5.6 µM; actives 0.91% (n = 190,000);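 active = activation above the screen-wide mean of compound activation plus 3 SD, cut at about 130% in these data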;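 note: 0% = background luminescence of wells with medium and substrate only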
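Test system: Human STAT1-deficient U3A cells with stable STAT3-luciferase reporter | Also added: Interleukin-6, 33 ng/mL | Timing: Compound pre-incubation 1 h before IL-6, then 6 h stimulation at 37 °C | Technique: Luciferase reporter luminescence | Read-out: Percent of IL-6-only median luminescence | Benchmarks: IL-6-only wells as 100% reference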
STAT1 inh-1: STAT1 signaling inhibitors, primary screen, cell-based, HTS, luciferase reporter. NIH 3T3 STAT1-luciferase reporter, IFN-gamma, luminescence. inhibition, % at 5.5 µM. actives 0.35% (n = 200,000). AID 920, 2007;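 active = inhibition above a set limit, the mean inhibition across all tested compounds plus 3 SD, cut at about 34% in these data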;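 note: 0% = IFN-gamma with DMSO and 100% = IFN-gamma with 300 µM nifuroxazide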
STAT3 inh: IL-6 driven STAT3 reporter inhibitors, primary screen, U3A cells, luciferase, luminescence, MLSCN library; IL-6 STAT3-luciferase reporter; host cell line lacks STAT1; inhibition, % at 5.5 µM; actives 0.89% (n = 190,000); AID 862, 2007;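 active = inhibition above the mean inhibition across all screened compounds plus 3 SD, cut at about 44% in these data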;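 note: 0% = DMSO only wells and 100% = 100 µM nifuroxazide control wells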
NF-kB expr up: activators of NF-kB expression in neurons, primary screen, cell-based, HTS; human neuronal cells, NF-kB reporter expression; active compounds read high; fold change at 12.5 µM; actives 1.6% (n = 190,000); AID 1239, 2008; in the data active = fold change above about 3.3
APP 5'UTR act: activators of APP 5'UTR luciferase reporter, primary screen, SH-SY5Y cells; SH-SY5Y APP 5'UTR luciferase reporter, luminescence; zero percent = DMSO vehicle wells; activation, % at 2 µM; actives 1% (n = 190,000); AID 1276, 2008;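 active = activation above a set limit, based on mean plus 3 SD of controls, cut at about 140% in these data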
STAT1 act-1: STAT1 signaling activators, primary screen, cell-based, HTS, luciferase reporter; NIH 3T3 STAT1-luciferase reporter, IFN-gamma, luminescence; 100% = IFN-gamma alone, no compound; activation (% of control), % at 5.5 µM; actives 2.6% (n = 200,000);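 active = activation above the screen-wide mean activation plus 3 SD, cut at about 130% in these data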;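 note: raw ratio to IFN-gamma control signal so 100% means no change and 0% no light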
STAT3 act-2: STAT3 reporter potentiators, retest of hits, confirmation, U3A cells, luciferase, luminescence; actives 64% (n = 1,200); shares compounds with STAT3 act-1; potentiation (% of control), % at 5.7 µM; IL-6 potentiation; U3A cells lack STAT1; 100 means same as IL-6 alone;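 active = percent activation of the STAT3 luciferase reporter above a set limit taken from the earlier primary screen, cut at about 130% in these data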;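 note: 0% = background signal of medium plus substrate and 100% = median of IL-6 with DMSO wells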
NFkB act STAT3ct: NF-kB reporter activators in human cells, counter-screen for STAT3 activator project. shares compounds with STAT3 act-1. NF-kappaB reporter activation. activation (% of control), % at 5.7 µM. actives 11% (n = 1,200). AID 1309, 2008; in the data active = activation above about 120%;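 note: reporter induced by TNF-alpha stimulation; 100% = median of stimulated DMSO wells and 0% = no signal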
STAT1 act-2: STAT1 reporter activators, IFN-gamma induced, counter-screen for STAT3 activator project, cell-based, NIH 3T3, luciferase luminescence; activation (% of control), % at 5.7 µM; AID 1318, 2008; actives 13% (n = 1,200); shares compounds with STAT3 act-1; NIH 3T3 STAT1-luciferase reporter;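 active = activation above the solvent-only control well mean plus 3 SD, set per screening run, cut at about 120% in these data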;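 note: 100% = IFN-gamma with DMSO median signal so 100% means no change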
STAT1 inh-2: STAT1 signaling inhibitors, confirmation, cell-based, HTS, luciferase reporter | shares compounds with STAT1 inh-1 | NIH 3T3 STAT1-luciferase reporter, IFN-gamma, luminescence | inhibition, % at 5.5 µM | actives 55% (n = 200) | AID 1263, 2008;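 active = triplicate mean inhibition exceeding the hit cutoff computed for the primary STAT1 screen, cut at about 35% in these data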;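 note: 0% = DMSO with IFN-gamma and 100% = 300 µM nifuroxazide with IFN-gamma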
NFkB inh: NF-kB reporter inhibitors, TNF-alpha stimulated, counter-screen for STAT1 inhibitor project, cell-based, HEK293T, luciferase luminescence; shares compounds with STAT1 inh-1; TNF-alpha induced; inhibition, % at 5.7 µM; actives 30% (n = 200); AID 1303, 2008;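 active = inhibition above the mean of solvent-only control wells plus 3 SD of those wells, cut at about 15% in these data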;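 note: 0% = DMSO with TNF-alpha and 100% = MG-132 control with TNF-alpha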
STAT3 inh STAT1c: STAT3 reporter inhibition by STAT1 hits, counter-screen for STAT1 inhibitor project, U3A cells, luciferase, luminescence, triplicate; actives 20% (n = 200); AID 1310, 2008; IL-6 STAT3 luciferase reporter; cells lacking STAT1; inhibition, % at 5.7 µM; shares compounds with STAT1 inh-1;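 active = inhibition above the mean of solvent-only control wells plus 3 SD, set per campaign, cut at about 25% in these data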;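 note: 0% = IL-6 plus DMSO and 100% = IL-6 plus nifuroxazide control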
An asterisk follows results filed as active; · = not tested or not shown.

SMILES	STAT3 act-1	STAT1 inh-1	STAT3 inh	NF-kB expr up	APP 5'UTR act	STAT1 act-1	STAT3 act-2	NFkB act STAT3ct	STAT1 act-2	others
COc1ccccc1C1c2[nH]c3ccccc3c2CCN1Cc1cnc(C)s1 (stereo not given)	146.1*	54.5*	-45.5	0.89	1.8	48.8	176.3*	105.7	94.8	STAT1 inh-2=32.1;NFkB inh=5.8;STAT3 inh STAT1c=-53.5
Cc1c(C(=O)Nc2cccc(Cl)c2)c2ccccn2c1CCc1ccncc1	99.3	35.2*	6.1	0.9	10.0	68.1	·	·	·	STAT1 inh-2=22.6;NFkB inh=-9.4;STAT3 inh STAT1c=-4.5
COc1ccc(S(=O)(=O)N2CCN(Cc3ccccc3)CC2)cc1	137.7*	-4.8	-39.5	1.25	-8.0	104.4	104.8	103.5	100.5
COc1cc(OC)c(-c2nc3ccccc3s2)cc1OC	148.5*	-8.7	-50.7	0.98	25.8	106.5	153.7*	103.8	114.0
CC(C)OCCCNc1ncc2c(n1)CC(c1ccccc1)CC2=O (stereo not given)	100.0	-14.1	0.6	0.87	1.9	113.8	·	·	·
COc1ccc(/C(N)=N/OC(=O)/C=C/c2ccccc2)cc1	87.9	-22.1	17.3	1.16	3.0	120.4	·	·	·
Cc1nccc2oc(=O)c(NC(=O)c3ccc(Cl)cc3)cc12	82.1	-5.1	23.6	2.11	-21.5	103.7	·	·	·
C/C(CCc1ccc2c(c1)OCO2)=N\N=C1\NC(=O)CC(C(=O)Nc2ccc(Cl)cc2)S1 (stereo not given)	101.0	-1.5	9.0	1.35	-6.8	101.3	·	·	·
Cc1cc(C)cc(N(C(C)C(=O)NCCC2=CCCCC2)S(C)(=O)=O)c1 (stereo not given)	103.0	5.4	2.3	1.05	1.0	95.1	·	·	·
CCOC(=O)c1c(NC(=O)COC(=O)c2cc(OC)c(OC)cc2[N+](=O)[O-])sc(C)c1C	100.0	6.6	0.3	0.99	·	94.1	·	·	·
Cc1ccc(/C=N/NC(=O)Cc2c[nH]c3ccccc23)c(C)c1	141.8*	0.9	-40.9	1	9.4	99.1	129.6	100.8	90.8
CC1=NN(c2nc3ccccc3[nH]2)C(=O)/C1=C/N(C)C	78.0	41.2*	29.0	0.85	27.8	60.6	·	·	·	STAT1 inh-2=-92.0;NFkB inh=-3.0;STAT3 inh STAT1c=-14.8
Clc1ccc(-c2nnc(SCc3nc4ccccc4[nH]3)o2)c(Cl)c1	99.8	4.5	3.4	1.07	55.5	95.9	·	·	·
NNc1nc2c(Cl)ccc(Cl)c2s1	145.9*	16.8	-50.5	0.85	-11.7	85.0	124.8	103.3	89.5
O=c1cc(-c2ccccc2)[nH]n1-c1nc2ccccc2s1	138.4*	-4.3	-33.3	1.56	36.9	103.9	123.1	126.2*	117.8
O=C(CNc1ccc2ccccc2c1)N/N=C/c1cc2ccccc2nc1Cl	144.5*	1.2	-42.7	0.63	-0.2	99.0	137.6*	97.7	95.0
CC(C)(C)c1ccc(OC(=O)c2ccc(-n3cncn3)nc2)cc1	96.3	4.4	5.7	1.07	0.8	94.6	·	·	·
CCN(CC)CCCNC(=O)CSc1nc(-c2ccc(F)cc2)cc(C(F)(F)F)n1	105.1	-0.6	-4.5	1.03	15.2	99.5	·	·	·
COc1ccc([N+](=O)[O-])cc1NC(=O)c1ccc(CN(c2ccccc2)S(C)(=O)=O)cc1	96.3	0.8	4.7	1	-9.7	99.3	·	·	·
COc1ccc2[nH]c3c(=O)n4c(nc3c2c1)SCCC4	82.9	37.3*	25.0	1.1	12.7	66.0	·	·	·	STAT1 inh-2=11.5;NFkB inh=-3.7;STAT3 inh STAT1c=17.0
[O-]/C(=C(\C(=S)Nc1cccc2ccccc12)[n+]1ccccc1)c1ccc(OC(F)F)cc1	129.7	4.5	-33.4	1.3	9.2	95.2	·	·	·
CCCCn1c(NC(=S)Nc2ccccc2)nc2ccccc21	106.2	7.6	-10.2	1.15	23.7	93.3	·	·	·
COC(=O)c1c(NC(=O)CN2CCN(C(=O)c3ccco3)CC2)c2cc(C)ccc2n1C	138.5*	-3.4	-37.4	0.61	7.7	103.1	141.1*	99.0	97.2
CC(=O)c1sc2nc(-c3cccs3)cc(C(F)(F)F)c2c1N	161.8*	2.8	-63.2	1.15	-0.3	97.5	145.8*	103.1	96.4
Cc1scc(C(=O)N/N=C/c2ccc(OC(C)C)cc2)c1C	106.7	-6.9	-1.6	0.62	28.1	106.3	·	·	·
SMILES	STAT3 act-1	STAT1 inh-1	STAT3 inh	NF-kB expr up	APP 5'UTR act	STAT1 act-1	STAT3 act-2	NFkB act STAT3ct	STAT1 act-2	others
FC(F)(F)c1ccc(C2Nc3cccc4cccc(c34)N2)cc1	142.5*	14.1	-46.4	1.35	-5.2	87.2	160.4*	117.0	89.5
Cc1ccc(-n2nc(C(=O)O)c3ccccc3c2=O)cc1C	87.9	54.5*	14.6	1.03	-4.9	54.5	·	·	·	STAT1 inh-2=48.8*;NFkB inh=2.0;STAT3 inh STAT1c=7.8
CCOC(=O)c1sc(NC(=O)Nc2ccc(Cl)cc2)cc1C	96.4	-3.1	10.9	1.27	37.5	102.8	·	·	·
O=C(COc1ccc(OCc2ccccc2)cc1)NN=C1CCCC1	106.0	-11.8	-5.6	1	11.8	110.9	·	·	·
CCOC(=O)C(=CNc1cc(C)nn1-c1ccc(C)cc1)C(=O)OCC	89.7	69.4*	16.4	0.7	-21.8	35.8	·	·	·	STAT1 inh-2=59.9*;NFkB inh=39.7*;STAT3 inh STAT1c=14.8
Nc1n[nH]c(-c2ccccc2[N+](=O)[O-])n1	105.1	-10.4	-8.8	1.06	-12.9	109.2	·	·	·
